In ChEMBL document CHEMBL3272094 (J Med Chem, 1978):
Activity calls are given as the source filed them. The calls are words filed in the database; no cut-off is given here.

Tests used:
[1] = Competitive inhibition of tyrosine hydroxylase (unknown origin); set-up: species or system Homo sapiens
[2] = test system: Felis catus; assay: Inhibition of isoproterenol-induced tachycardia in cat at 100 ug/kg; type: functional
[3] = species on record: Cavia porcellus; assay: Agonist activity at alpha-adrenergic receptor in guinea pig aortic strip assessed as induction of contraction
Method in brief: (§1)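 Spirally cut thoracic aortic strip (3 cm × 2 mm) from male guinea pig (400–900 g), in modified Krebs at 37.0 °C, gassed 95% O2/5% CO2. Initial tension 0.5 g, equilibrated ≥2 h. Isometric contraction recorded over cumulative dose-response curves, with each dose held until the response levelled (10 min). Responses expressed as % of maximum contraction to 10⁻⁴ M norepinephrine added after the last dose.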

[4] = test system: Rattus norvegicus; assay: Hypertensive effect in Wistar rat assessed as mean pressor response at 10 umol/kg in presence of reserpine; type: functional
Method in brief: (§2)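 Rats given 1 or 10 μmol/kg iv as a 0.5 mL/kg saline bolus. Mean arterial pressure recorded and the pressor response corrected for the saline injection artifact. Reserpine groups received 2.5 mg/kg ip at 48 and 24 h before. Phentolamine 10 mg/kg iv was given 1 min before dosing. Means ± SEM, n=3–6.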

[5] = test system: Rattus norvegicus; assay: Hypertensive effect in Wistar rat assessed as mean pressor response at 10 umol/kg; type: functional; method in brief: as §2
[6] = test system: Rattus norvegicus; assay: Hypertensive effect in Wistar rat assessed as mean arterial pressure at 10 umol/kg in presence of phentolamine; type: functional, Artery; method in brief: as §2
[7] = test system: Rattus norvegicus; assay: Hypertensive effect in Wistar rat assessed as mean arterial pressure at 10 umol/kg; type: functional, Artery; method in brief: as §2
[8] = test system: Rattus norvegicus; assay: Hypertensive effect in Wistar rat assessed as mean arterial pressure at 1 umol/kg; type: functional, Artery; method in brief: as §2
[9] = test system: Rattus norvegicus; assay: Hypertensive effect in Wistar rat assessed as tachyphylaxis at 20 umol/kg administered repeatedly followed by infusion of 128 umol/kg for 90 secs in presence of reserpine; type: functional, organism-based
Method in brief: (§3)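 Reserpine-pretreated rat given repeated iv injections of 20 μmol/kg, then 128 μmol/kg infused over 90 s. Arterial blood pressure recorded continuously, including time to return to preinjection level.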

[10] = test system: Rattus norvegicus; assay: Hypertensive effect in Wistar rat assessed as mean arterial pressure at 10 umol/kg in presence of phentolamine and reserpine; type: functional, Artery; method in brief: as §2
[11] = species on record: Cavia porcellus; assay: Agonist activity at alpha-adrenergic receptor in guinea pig aortic strip assessed as induction of contraction up to 3 x 10^-3 M in presence of phentolamine
[12] = test system: Rattus norvegicus; assay: Hypertensive effect in Wistar rat assessed as increase in blood pressure at 20 umol/kg administered repeatedly in presence of reserpine; type: functional; method in brief: as §3
[13] = test system: Rattus norvegicus; assay: Hypertensive effect in Wistar rat assessed as increase in blood pressure at 20 umol/kg administered repeatedly after 15 mins in presence of reserpine; type: functional, organism-based; method in brief: as §3
[14] = test system: Rattus norvegicus; assay: Hypertensive effect in Wistar rat assessed as mean pressor response at 10 umol/kg in presence of phentolamine; type: functional; method in brief: as §2
[15] = test system: Rattus norvegicus; assay: Hypertensive effect in Wistar rat assessed as mean arterial pressure at 10 umol/kg in presence of reserpine; type: functional, Artery; method in brief: as §2
[16] = test system: Rattus norvegicus; assay: Hypertensive effect in Wistar rat assessed as mean pressor response at 1 umol/kg; type: functional; method in brief: as §2
[17] = test system: Rattus norvegicus; assay: Hypertensive effect in Wistar rat assessed as mean pressor response at 10 umol/kg in presence of phentolamine and reserpine; type: functional; method in brief: as §2
[18] = test system: Rattus norvegicus; assay: Hypertensive effect in Wistar rat assessed as mean pressor response at 1 umol/kg in presence of reserpine; type: functional; method in brief: as §2
[19] = test system: Rattus norvegicus; assay: Hypertensive effect in Wistar rat assessed as mean arterial pressure at 1 umol/kg in presence of reserpine; type: functional, Artery; method in brief: as §2
[20] = species on record: Cavia porcellus; assay: Agonist activity at alpha-adrenergic receptor in guinea pig aortic strip assessed as induction of contraction relative to norepinephrine; method in brief: as §1
[21] = test system: Rattus norvegicus; assay: Hypertensive effect in Wistar rat assessed as increase in blood pressure at 20 umol/kg administered repeatedly followed by infusion of 128 umol/kg for 90 secs in presence of reserpine; type: functional; method in brief: as §3
[22] = test system: Rattus norvegicus; assay: Hypertensive effect in Wistar rat assessed as increase in mean arterial pressure at 10 umol/kg relative to control; type: functional, Artery; method in brief: as §2
[23] = test system: Rattus norvegicus; assay: Hypertensive effect in Wistar rat assessed as change in mean arterial pressure at 1 nmol/kg (reference value: 7 +/- 2 mmHg); type: functional, Artery
Method in brief: (§4)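 Intact rats; femoral or jugular vein cannulated. Doses of 1–1000 nmol/kg given as a 0.5 mL/kg iv saline bolus, each followed by a heparinized saline flush. Arterial pressure and heart rate taken from the oxygraph recording. A saline control was injected first. For the propranolol group, 1.0 mg/kg propranolol was given 5 min before 1.0 μmol/kg. Means ± SEM, n=3–4.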

[24] = target: Beta-2 adrenergic receptor (Cavia porcellus) (UniProt Q8K4Z4); assay: Agonist activity at beta-2 adrenergic receptor in guinea pig trachea assessed as tracheal relaxation relative to (R,S)-isoproterenol; set-up: Activity: scale not given: the % may be the effect or the level left
Sequence of Beta-2 adrenergic receptor (Cavia porcellus) (Q8K4Z4 whole entry, looked up): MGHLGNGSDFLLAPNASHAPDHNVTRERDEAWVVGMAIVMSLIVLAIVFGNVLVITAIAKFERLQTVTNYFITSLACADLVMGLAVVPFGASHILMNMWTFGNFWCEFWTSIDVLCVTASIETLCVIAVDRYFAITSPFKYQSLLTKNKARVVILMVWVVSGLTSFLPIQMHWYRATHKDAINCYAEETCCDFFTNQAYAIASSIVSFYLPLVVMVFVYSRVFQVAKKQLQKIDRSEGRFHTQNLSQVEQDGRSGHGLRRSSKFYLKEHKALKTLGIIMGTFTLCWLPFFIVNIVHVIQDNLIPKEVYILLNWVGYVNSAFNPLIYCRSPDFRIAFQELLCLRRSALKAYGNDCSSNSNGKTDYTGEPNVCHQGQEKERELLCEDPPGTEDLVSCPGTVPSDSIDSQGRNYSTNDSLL
Method in brief: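 Tracheal chain from male guinea pig (some reserpine-pretreated, 5.0 mg/kg ip 24 h before), equilibrated 30 min at 1 g tension and contracted with 3.0×10⁻⁶ M methacholine for 10 min.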

[25] = target: Beta-1 adrenergic receptor (Cavia porcellus) (UniProt B0FL73); assay: Agonist activity at beta-1 adrenergic receptor in guinea pig atria assessed as effect on force of atrial contraction relative to (R,S)-isoproterenol; conditions: Cardiac atrium
Sequence of Beta-1 adrenergic receptor (Cavia porcellus) (B0FL73 1-467): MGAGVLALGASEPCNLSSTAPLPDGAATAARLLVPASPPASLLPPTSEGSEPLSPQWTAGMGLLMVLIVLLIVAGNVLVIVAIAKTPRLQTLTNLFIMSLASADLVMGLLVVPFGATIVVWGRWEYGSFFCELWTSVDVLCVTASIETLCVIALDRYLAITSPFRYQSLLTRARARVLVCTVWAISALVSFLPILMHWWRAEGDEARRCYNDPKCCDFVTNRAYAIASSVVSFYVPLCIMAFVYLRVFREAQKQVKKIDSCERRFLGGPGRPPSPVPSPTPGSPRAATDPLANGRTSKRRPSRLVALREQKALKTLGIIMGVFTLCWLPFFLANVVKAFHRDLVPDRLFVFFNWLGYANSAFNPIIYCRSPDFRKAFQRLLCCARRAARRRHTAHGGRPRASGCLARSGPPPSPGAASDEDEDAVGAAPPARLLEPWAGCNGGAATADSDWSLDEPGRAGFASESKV
Method in brief: (§5)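 Guinea pig atria (male, 400–900 g; some given reserpine 5.0 mg/kg ip 24 h before) in oxygenated bath at 37.0 °C, diastolic tension 1 g, steady beating reached first. Cumulative doses given 1 min apart. […] Points are means of ≥4 atria.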

[26] = target: Beta-1 adrenergic receptor (Cavia porcellus) (UniProt B0FL73); assay: Agonist activity at beta-1 adrenergic receptor in guinea pig atria assessed as effect on atrial rate relative to (R,S)-isoproterenol; conditions: Cardiac atrium; method in brief: as §5
[27] = target: Beta-2 adrenergic receptor (Cavia porcellus) (UniProt Q8K4Z4); conditions: Trachea
[28] = test system: Rattus norvegicus; assay: Hypertensive effect in Wistar rat assessed as increase in heart rate at 1000 nmol/kg in presence of propranolol (reference value: 1 +/- 0.1 beats/min); type: functional; method in brief: as §4
[29] = target: Beta-1 adrenergic receptor (Cavia porcellus) (UniProt B0FL73); assay: Ionotropic activity at beta-1 adrenergic receptor in guinea pig atria assessed as effect on atrial rate up to 3 x 10^-4 M in presence of propranolol; conditions: Cardiac atrium, in the assay text read “force of atrial contraction” for “atrial rate”
Method in brief: (§6)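 Cumulative dosing of guinea pig atria up to 3×10⁻⁴ M with 10⁻⁶ M propranolol in the bath, at 37.0 °C with 1 g diastolic tension.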

[30] = target: Beta-2 adrenergic receptor (Cavia porcellus) (UniProt Q8K4Z4); assay: Agonist activity at beta-2 adrenergic receptor in guinea pig trachea assessed as tracheal relaxation in presence of propranolol
[31] = test system: Rattus norvegicus; assay: Hypertensive effect in Wistar rat assessed as increase in heart rate at 1000 nmol/kg (reference value: 1 +/- 0.1 beats/min); type: functional; method in brief: as §4
[32] = target: Beta-1 adrenergic receptor (Cavia porcellus) (UniProt B0FL73); assay: Positive chronotropic activity at beta-1 adrenergic receptor in guinea pig atria assessed as effect on force of atrial contraction up to 3 x 10^-4 M in presence of propranolol; conditions: Cardiac atrium, in the assay text read “atrial rate” for “force of atrial contraction”; method in brief: as §6
[33] = test system: Rattus norvegicus; assay: Hypertensive effect in Wistar rat assessed as increase in heart rate at 10 nmol/kg (reference value: 1 +/- 0.1 beats/min); type: functional; method in brief: as §4
[34] = test system: Rattus norvegicus; assay: Hypertensive effect in Wistar rat assessed as increase in heart rate at 1 nmol/kg (reference value: 1 +/- 0.1 beats/min); type: functional; method in brief: as §4
[35] = test system: Rattus norvegicus; assay: Hypertensive effect in Wistar rat assessed as change in mean arterial pressure at 1000 nmol/kg (reference value: 7 +/- 2 mmHg); type: functional, Artery; method in brief: as §4
[36] = species on record: Cavia porcellus; assay: Ratio of relative activity for guinea pig beta-2 adrenergic receptor to relative activity for guinea pig beta-1 adrenergic receptor
[37] = target: Beta-1 adrenergic receptor (Cavia porcellus) (UniProt B0FL73); conditions: Cardiac atrium
[38] = test system: Rattus norvegicus; assay: Hypertensive effect in Wistar rat assessed as change in mean arterial pressure at 100 nmol/kg up to 15 mins (reference value: 7 +/- 2 mmHg); type: functional, Artery; conditions: in the assay text read “up to 1 min” for “up to 15 mins”; method in brief: as §4
[39] = target: Beta-1 adrenergic receptor (Cavia porcellus) (UniProt B0FL73); conditions: Cardiac atrium; remark: listed apart in the source
[40] = test system: Rattus norvegicus; assay: Hypertensive effect in Wistar rat assessed as change in mean arterial pressure at 10 nmol/kg (reference value: 7 +/- 2 mmHg); type: functional, Artery; method in brief: as §4
[41] = test system: Rattus norvegicus; assay: Hypertensive effect in Wistar rat assessed as change in mean arterial pressure at 1000 nmol/kg in presence of propranolol (reference value: 7 +/- 2 mmHg); type: functional, Artery; method in brief: as §4
[42] = test system: Rattus norvegicus; assay: Hypertensive effect in Wistar rat assessed as increase in heart rate at 100 nmol/kg up to 1 min (reference value: 1 +/- 0.1 beats/min); type: functional; conditions: in the assay text read “up to 15 mins” for “up to 1 min”; method in brief: as §4
[43] = target: Beta-2 adrenergic receptor (Cavia porcellus) (UniProt Q8K4Z4); conditions: Trachea; remark: listed apart in the source
[44] = Octanol-water partition coefficient, log P of the compound; type: physicochemical

N[C@@H](Cc1ccc2[nH]cnc2c1)C(=O)O
Ki [1]: 20 µM

CC(C)NCC(O)c1ccc2[nH]c(=O)[nH]c2c1 (configuration not stated)
inhibition in vivo at 0.1 mg/kg [2]: 35%

NC[C@H](O)c1ccc(O)c(O)c1
ED50 [3]: 1.1 µM

NCC(O)c1ccc2[nH]cnc2c1 (racemic)
Activity [4]: 40 mmHg
Activity [5]: 39 mmHg
Activity [6]: 46 mmHg
Activity [7]: 98 mmHg
Activity [8]: 82 mmHg
Activity [9]: inactive
Activity [10]: 48 mmHg
Activity [11]: inactive
Activity [12]: 150 mmHg
Activity [13]: inactive
Activity [14]: -4 mmHg
Activity [15]: 70 mmHg
Activity [16]: 8 mmHg
Activity [17]: -5 mmHg
Activity [18]: 9 mmHg
Activity [19]: 73 mmHg
ED50 [3]: 8 µM
Activity [20]: 41%
Activity [21]: 150 mmHg
Activity [22]: 40%

CC(C)NCC(O)c1ccc2[nH]cnc2c1 (racemic)
Activity [23]: 4 mmHg
%max [24]: 58%
Activity [24]: 4.79%
%max [25]: 33%
%max [26]: 50%
Activity [26]: 0.355%
ED50 [27]: 1.6 µM
pD2 [27]: 5.78
Activity [28]: 13 bpm
Activity [29]: inactive
fold change (FC) [30]: 2
Activity [31]: 59 bpm
Activity [32]: inactive
Activity [33]: 12 bpm
Activity [34]: 1 bpm
Activity [35]: -30 mmHg
Ratio [36]: 13.5
ED50 [37]: 6.2 µM
pD2 [37]: 5.21
Activity [38]: -12 mmHg
ED50 [39]: 3.8 µM
pD2 [39]: 5.42
Activity [40]: -6 mmHg
Activity [41]: 3 mmHg
Activity [42]: 65 bpm

CC(C)NCC(O)c1ccc(O)c(O)c1 (racemic)
ED50 [27]: 7.8 ×10⁻⁸ M
pD2 [27]: 7.1
ED50 [43]: 2.1 ×10⁻⁸ M

Oc1ccccc1O [CATECHOL]
logP [44]: 0.88
